Measurements reported in ChEMBL document CHEMBL4422659, “Discovery of novel 4-phenyl-2-(pyrrolidinyl)nicotinamide derivatives as potent Nav1.1 activators” (Bioorg Med Chem Lett, 2019).
Values after ≈ are worked out from the molar mass of the structure shown.

Columns and labels:
[1] = molecular target: Sodium channel protein type 1 subunit alpha (Homo sapiens) (UniProt P35498); assay: Activation of human Nav1.1 expressed in T-Rex-CHO cells assessed as change in decay time constant of channel currents at 3 uM at holding potential of -120 mV by automated patch-clamp electrophysiology assay relative to control; format: cell-based
Outline: (§1)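 Human Nav1.1 stably expressed in CHO cells; inactivation current decay time constant (tau) measured on IonWorks automated patch platform; tau given as % of control; mean of N=5 unless noted, standard deviation reported.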

[2] = molecular target: Sodium channel protein type 1 subunit alpha (Homo sapiens) (UniProt P35498); assay: Activation of human Nav1.1 expressed in T-Rex-CHO cells assessed as change in decay time constant of channel currents at 10 uM at holding potential of -120 mV by automated patch-clamp electrophysiology assay relative to control; format: cell-based; outline: as §1
[3] = molecular target: Sodium channel protein type 1 subunit alpha (Homo sapiens) (UniProt P35498); assay: Activation of human Nav1.1 expressed in T-Rex-CHO cells assessed as change in decay time constant of channel currents at 1 uM by Q-patch assay relative to control; format: cell-based
Outline: (§2)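 Human Nav1.1 in CHO cells, Q-patch automated patch clamp; current decay time constant (tau) and top current ratio expressed as % of control; mean of N=4 unless noted, standard deviation reported.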

[4] = molecular target: Sodium channel protein type 1 subunit alpha (Homo sapiens) (UniProt P35498); assay: Activation of human Nav1.1 expressed in T-Rex-CHO cells assessed as change in decay time constant of channel currents at 0.3 uM by Q-patch assay relative to control; format: cell-based; outline: as §2
[5] = molecular target: Sodium channel protein type 1 subunit alpha (Homo sapiens) (UniProt P35498); assay: Activation of human Nav1.1 expressed in T-Rex-CHO cells assessed as change in decay time constant of channel currents at 1 uM at holding potential of -120 mV by automated patch-clamp electrophysiology assay relative to control; format: cell-based; outline: as §1
[6] = molecular target: Sodium channel protein type 1 subunit alpha (Homo sapiens) (UniProt P35498); assay: Activation of human Nav1.1 expressed in T-Rex-CHO cells assessed as change in decay time constant of channel currents at 0.03 uM by Q-patch assay relative to control; format: cell-based; outline: as §2
[7] = molecular target: Sodium channel protein type 1 subunit alpha (Homo sapiens) (UniProt P35498); assay: Activation of human Nav1.1 expressed in T-Rex-CHO cells assessed as change in decay time constant of channel currents at 0.1 uM by Q-patch assay relative to control; format: cell-based; outline: as §2
[8] = molecular target: Sodium channel protein type 1 subunit alpha (Homo sapiens) (UniProt P35498); assay: Activation of human Nav1.1 expressed in T-Rex-CHO cells assessed as change in decay time constant of channel currents at 0.3 uM at holding potential of -120 mV by automated patch-clamp electrophysiology assay relative to control; format: cell-based; outline: as §1
[9] = molecular target: Sodium channel protein type 1 subunit alpha (Homo sapiens) (UniProt P35498); assay: Activation of human Nav1.1 expressed in T-Rex-CHO cells assessed as change in decay time constant of channel currents at 3 uM by Q-patch assay relative to control; format: cell-based; outline: as §2
[10] = molecular target: Sodium channel protein type 1 subunit alpha (Homo sapiens) (UniProt P35498); assay: Activation of human Nav1.1 expressed in T-Rex-CHO cells assessed as change in top peak current at 10 uM by Q-patch assay relative to control; format: cell-based; outline: as §2
[11] = molecular target: Sodium channel protein type 1 subunit alpha (Homo sapiens) (UniProt P35498); assay: Activation of human Nav1.1 expressed in T-Rex-CHO cells assessed as change in top peak current at 3 uM by Q-patch assay relative to control; format: cell-based; outline: as §2
[12] = molecular target: Sodium channel protein type 1 subunit alpha (Homo sapiens) (UniProt P35498); assay: Activation of human Nav1.1 expressed in T-Rex-CHO cells assessed as change in decay time constant of channel currents at 10 uM by Q-patch assay relative to control; format: cell-based; outline: as §2
[13] = 1-octanol/water partition co-efficient, log D of the compound at pH 7.4 by chromatographic analysis; format: physicochemical
[14] = molecular target: Sodium channel protein type 1 subunit alpha (Homo sapiens) (UniProt P35498); assay: Activation of human Nav1.1 expressed in T-Rex-CHO cells assessed as change in decay time constant of channel currents at 30 uM at holding potential of -120 mV by automated patch-clamp electrophysiology assay relative to control; format: cell-based; outline: as §1
[15] = Aqueous solubility of compound at pH 6.8 by UV absorbance method; format: physicochemical; settings: buffer
Outline: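 Solubility determined at pH 6.8.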

[16] = molecular target: Sodium channel protein type 1 subunit alpha (Homo sapiens) (UniProt P35498); assay: Activation of human Nav1.1 expressed in T-Rex-CHO cells assessed as change in top peak current at 1 uM by Q-patch assay relative to control; format: cell-based; outline: as §2

Row | Activity [1] | Activity [2] | Activity [3] | Activity [5] | Structure (SMILES) | also measured
1 | 145% | 162% | – | – | CC(C)c1ccc(NC(=O)c2c(-c3ccc(Cl)cc3)ncnc2N2CC[C@@H](F)C2)cn1 | –
2 | 391% | – | 1400% | 135% | CC(C)c1ccc(NC(=O)c2c(-c3ccccc3F)ncnc2N2CC[C@H](F)C2)cn1 | Activity [4]: 711%
3 | 96% | 74% | – | – | CCN(CC)c1ncnc(-c2ccc(Cl)cc2)c1C(=O)Nc1ccc(C(C)C)nc1 | –
4 | 98% | – | – | 86% | CC(C)c1ccc(NC(=O)c2c(-c3ccco3)ncnc2N2CC[C@H](F)C2)cn1 | –
5 | 257% | 342% | 682% | 107% | CC(C)c1ccc(NC(=O)c2c(-c3ccc(Cl)cc3)ncnc2N2CC[C@H](F)C2)cn1 | Activity [4]: 170%
6 | 298% | – | – | 114% | CC(C)c1ccc(NC(=O)c2c(-c3cc(F)cc(F)c3F)ncnc2N2CC[C@H](F)C2)cn1 | –

More lines, now with the values behind:

Row | Structure (SMILES) | Activity [1] | Activity [2] | Activity [3] | Activity [5] | also measured
7 | CC(C)c1ccc(NC(=O)c2c(-c3ccc(Cl)cc3)ccnc2N2CCOCC2)cn1 | 374% | 767% | – | – | –
8 | CC(C)c1ccc(NC(=O)c2c(-c3cc(F)ccc3F)ncnc2N2CC[C@H](F)C2)cn1 | 714% | – | 1900% | 260% | Activity [6]: 124%; Activity [7]: 193%; Activity [4]: 853%; Activity [8]: 135%
9 | CC(C)c1ccc(NC(=O)c2c(-c3ccc(Cl)cc3)ncnc2N2CCCCC2)cn1 | 110% | 105% | – | – | –
10 | CC(C)c1ccc(NC(=O)c2c(-c3ccc(F)cc3)ncnc2N2CC[C@H](F)C2)cn1 | 197% | – | – | 93% | –
11 | Cc1cc(C)c(NC(=O)c2c(-c3ccc(Cl)cc3)noc2N2CCOCC2)c(C)c1 | 99% | 102% | 113% | – | Activity [9]: 120%; Activity [10]: 86%; Activity [11]: 86%; Activity [12]: 179%; chromatographic logD [13]: 3.43; Activity [14]: 138%; solubility [15]: 0.9 µg/mL (≈ 2.11 µM); Activity [16]: 92%
12 | CC(C)c1ccc(NC(=O)c2c(-c3ccc(Cl)cc3)ncnc2N2CCCC2)cn1 | 140% | 257% | – | – | –
